Measurements reported in ChEMBL document CHEMBL4118029, “Marine Terpenoid Diacylguanidines: Structure, Synthesis, and Biological Evaluation of Naturally Occurring Actinofide and Synthetic Analogues” (2017).

Assays:
[1] = system: B16-F10; assay: Growth inhibition of mouse B16F10 cells after 72 hrs by MTT assay; format: functional; settings: B16-F10, 72 h
How it was run: (§1)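 Cells were grown in RPMI with 10% heat-inactivated fetal bovine serum, 4 mM glutamine, 100 μg/mL gentamicin and penicillin–streptomycin (200 units/mL and […]). They were cultured with compound for 72 h, then read by MTT colorimetric assay. GI50 is the concentration cutting growth by 50% relative to untreated control.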

[2] = system: U373 MG; assay: Growth inhibition of human U373 cells after 72 hrs by MTT assay; format: functional, U-373MG ATCC; how it was run: as §1
[3] = system: MCF7; assay: Growth inhibition of human MCF7 cells after 72 hrs by MTT assay; format: functional; settings: MCF7, 72 h; how it was run: as §1
[4] = system: Hs 683; assay: Growth inhibition of human Hs683 cells after 72 hrs by MTT assay; format: functional; settings: Hs 683, 72 h; how it was run: as §1
[5] = system: SK-MEL-28; assay: Growth inhibition of human SK-MEL-28 cells after 72 hrs by MTT assay; format: functional; settings: SK-MEL-28, 72 h; how it was run: as §1
[6] = system: A549; assay: Growth inhibition of human A549 cells after 72 hrs by MTT assay; format: functional; settings: A549, 72 h; how it was run: as §1

Row | SMILES | GI50 [1] [µM] | GI50 [2] [µM] | GI50 [3] [µM] | GI50 [4] [µM] | GI50 [5] [µM] | GI50 [6] [µM]
1 | CC(C)=CC(=O)NC(=N)N | 92.8 | > 100 | > 100 | > 100 | > 100 | > 100
2 | CC(C)=CCC/C(C)=C/C(=O)NC(=N)NC(=O)/C=C(\C)CCC=C(C)C | 23.8 | 38.9 | 42.4 | 32.7 | 61.9 | 46.9
3 | CC(C)=CC(=O)NC(=N)NC(=O)C=C(C)C | 21.3 | 45.6 | 59.7 | 60.3 | > 100 | 75.6
4 | CC(C)=CCC/C(C)=C/CC/C(C)=C/C(=O)NC(=N)NC(=O)C=C(C)C | 7.5 | 15.7 | 23.4 | 8.3 | 24.2 | 23.4
5 | C=C1CCCC(C)(C)[C@@H]1CC/C(C)=C/C(=O)NC(=N)NC(=O)C=C(C)C | 9.6 | 28.8 | 28.1 | 18.1 | 60.5 | 29.4
6 | CC(C)=CCC/C(C)=C/C(=O)NC(=N)N | 17.1 | 46 | 52.2 | 39.4 | 56.3 | 76.5
7 | CC(C)=CCC/C(C)=C/CC/C(C)=C/C(=O)NC(=N)N | 9.2 | 21 | 22 | 10 | 20.1 | 13.7
8 | CC(C)=CCC/C(C)=C/CC/C(C)=C/C(=O)NC(=N)NC(=O)/C=C(\C)CC/C=C(\C)CCC=C(C)C | 5.7 | 9.2 | 30.3 | 6.8 | 42.7 | 18.5
9 | CC(C)=CCC/C(C)=C/C(=O)NC(=N)NC(=O)C=C(C)C | 25 | 36.2 | 41.5 | 31.5 | 53.4 | 37.4
10 | CC(C)=CCC/C(C)=C/CC/C(C)=C/C(=O)NC(=N)NC(=O)/C=C(\C)CCC=C(C)C | 18.9 | 35 | 51.2 | 37.4 | 57.3 | 38.9
11 | COc1cc([C@@H]2c3cc4c(cc3[C@@H](O[C@@H]3O[C@@H]5CO[C@@H](C)O[C@H]5[C@H](O)[C@H]3O)[C@H]3COC(=O)[C@H]23)OCO4)cc(OC)c1O [ETOPOSIDE] | – | 24.9 | 4 | 1.5 | 3.2 | 1.7
